Source: ChEMBL document CHEMBL1132144, “Synthesis of 9-O-substituted derivatives of 9-hydroxy-5, 6-dimethyl-6H-pyrido[4,3-b]carbazole-1-carboxylic acid (2-(dimethylamino)ethyl)amide and their 10- and 11-methyl analogues with improved antitumor activity” (J Med Chem, 1999)

Tests used:
B16 = assay: Inhibition of murine B16 melanoma cell proliferation measured by the MTT assay; assay type: functional, cell-based; details: Mus musculus
Outline: (§1)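 Murine L1210 leukemia and B16 melanoma cells were grown in RPMI 1640 with 10% fetal calf serum, 2 mM L-glutamine, penicillin/streptomycin and 10 mM HEPES (pH 7.4). Cells were exposed to nine serial drug dilutions in triplicate for about four doubling times (L1210 48 h, B16 96 h), then read by microculture tetrazolium (MTT) assay. IC50 is the concentration halving optical density versus untreated controls, averaged over ≥2 independent experiments.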

L1210 = assay: Inhibition of murine L1210 leukemia cell proliferation measured by the MTT assay; assay type: functional, cell-based; details: Mus musculus; outline: as §1
Mus musculus [1] = assay: Long-term survivors among 6 mice infected with P388 leukemia, scored on day 90 at 20 mg/kg dose; assay type: functional
Mus musculus [2] = assay: Long-term survivors among 6 mice infected with P388 leukemia, scored on day 60 at 160 mg/kg dose on day 1; assay type: functional
Outline: (§2)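 B6D2F1 mice in groups of 6–7 were inoculated ip on day 0 with 10^6 P388 cells. Dihydrochloride salts were dissolved in water and given iv on day 1 or on days 1, 5 and 9. Doses ranged from a low nontoxic dose to a toxic one. Long-term survivors were counted at day 60.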

Mus musculus [3] = assay: Long-term survivors among 6 mice infected with P388 leukemia, scored on day 60 at 160 mg/kg dose on day 1, 5, 9; assay type: functional; outline: as §2
Mus musculus [4] = assay: Percent median survival time of mice intraperitoneally injected with P388 leukemia was determined from tested at 160 mg/kg at day1 dose to that of control; assay type: functional
Outline: (§3)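 P388 leukemia in B6D2F1 mice (groups of 6–7), 10^6 cells inoculated ip on day 0. Dihydrochloride salts were dissolved in water and given iv on day 1 or on days 1, 5, 9. Three doses were tested, then five if active. %T/C = median survival treated/control × 100, reported at the optimal dose (no toxic death, weight loss <20%), from one or two representative experiments.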

Mus musculus [5] = assay: Percent median survival time of mice intraperitoneally injected with P388 leukemia was determined from tested at 160 mg/kg at day1,5,9 dose to that of control; assay type: functional; details: route intraperitoneal; outline: as §3
Mus musculus [6] = assay: Percent median survival time of mice injected with B16 melanoma, at a intraperitoneal compound dose of 20 mg/kg
Mus musculus [7] = assay: Long-term survivors among 12 mice infected with P388 leukemia, scored on day 60 at 240-320 mg/kg dose on day 1; assay type: functional; outline: as §2
Mus musculus [8] = assay: Percent median survival time of mice injected with P388 leukemia, at a subcutaneous compound dose of 240-320 mg/kg; assay type: functional
Mus musculus [9] = assay: Long-term survivors among 12 mice infected with B16 melanoma, scored on day 90 at 10 mg/kg dose on days 1-9
Mus musculus [10] = assay: Percent median survival time of mice injected with B16 melanoma, at a intraperitoneal compound dose of 10 mg/kg
Mus musculus [11] = assay: Percent median survival time of mice injected with P388 leukemia, at a intravenous compound dose of 80-160 mg/kg
Mus musculus [12] = assay: Long-term survivors among 12 mice infected with P388 leukemia, scored on day 60 at 20 mg/kg dose on day 1, 5, 9; assay type: functional; outline: as §2
Mus musculus [13] = assay: Long-term survivors among 12 mice infected with P388 leukemia, scored on day 60 at 40 mg/kg dose on day 1; assay type: functional; outline: as §2
Mus musculus [14] = assay: Percent median survival time of mice injected with P388 leukemia, at dose of 20 mg/kg on day 1, 5, 9; assay type: functional; outline: as §3
Mus musculus [15] = assay: Percent median survival time of mice injected with P388 leukemia, at dose of 40 mg/kg on day 1; assay type: functional; outline: as §3
Mus musculus [16] = assay: Long-term survivors among 21 mice infected with B16 melanoma, scored on day 90 at 5 mg/kg dose
Mus musculus [17] = assay: Percent median survival time of mice injected with B16 melanoma, at a intraperitoneal compound dose of 5 mg/kg
Mus musculus [18] = assay: Long-term survivors among 14 mice infected with P388 leukemia, scored on day 60 at 320 mg/kg dose on day 1; assay type: functional; outline: as §2
Mus musculus [19] = assay: Percent median survival time of mice injected with P388 leukemia, at a subcutaneous compound dose of 160 mg/kg; assay type: functional
Mus musculus [20] = species: Mus musculus; assay: Long-term survivors among 14 mice infected with B16 melanoma, scored on day 90 at optimal dose on days 1-9
Mus musculus [21] = assay: Percent median survival time of mice injected with P388 leukemia, at a intravenous compound dose of 320 mg/kg
Mus musculus [22] = assay: Percent median survival time of mice injected with B16 melanoma, at a intraperitoneal compound dose of 20-40 mg/kg
Mus musculus [23] = assay: Long-term survivors among 7 mice infected with B16 melanoma, scored on day 90 at 40 mg/kg dose on day 1; assay type: functional
Mus musculus [24] = assay: Long-term survivors among 7 mice infected with P388 leukemia, scored on day 60 at 40 mg/kg dose on day 1; assay type: functional
Outline: (§4)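 B6D2F1 mice in groups of 6–7 received 10^6 P388 cells ip on day 0. Dihydrochloride salts dissolved in water were injected iv on day 1 or on days 1, 5 and 9, at three doses and then five. Read-outs were % T/C (median survival treated/control × 100) and long-term survivors on day 60, both at the optimal dose (no toxic death, weight loss <20%).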

Mus musculus [25] = assay: Percent median survival time of mice injected with P388 leukemia, at a subcutaneous compound dose of 20 mg/kg; assay type: functional
Mus musculus [26] = assay: Percent median survival time of mice injected with P388 leukemia, at a intravenous compound dose of 40 mg/kg
Mus musculus [27] = assay: Percent median survival time of mice injected with B16 melanoma, at a intraperitoneal compound dose of 1.25 mg/kg
Mus musculus [28] = assay: Long-term survivors among 7 mice infected with B16 melanoma, scored on day 90 at 240 mg/kg dose on day 1; assay type: functional
Mus musculus [29] = assay: Long-term survivors among 7 mice infected with P388 leukemia, scored on day 60 at 240 mg/kg dose on day 1; assay type: functional; outline: as §4
Mus musculus [30] = assay: Percent median survival time of mice injected with P388 leukemia, at a subcutaneous compound dose of 240 mg/kg; assay type: functional
Mus musculus [31] = assay: Percent median survival time of mice injected with B16 melanoma, at a intraperitoneal compound dose of 80 mg/kg
Mus musculus [32] = assay: Long-term survivors among 6 mice infected with P388 leukemia, scored on day 60 at 240 mg/kg dose; assay type: functional; outline: as §2
Mus musculus [33] = assay: Percent median survival time of mice intraperitoneally injected with P388 leukemia was determined from tested at 240 mg/kg at day1 dose to that of control; assay type: functional; details: route intraperitoneal; outline: as §3
Mus musculus [34] = assay: Long-term survivors among 6 mice infected with P388 leukemia, scored on day 60 at 160 mg/kg dose; assay type: functional; outline: as §2

Cc1c2ccnc(C(=O)NCCN(C)C)c2cc2c3cc(OCCCCC(=O)O)ccc3n(C)c12
IC50 (B16): 3.47 µM | IC50 (L1210): 4.23 µM | LTS (Mus musculus [1]): 0 | LTS (Mus musculus [2]): 0 | LTS (Mus musculus [3]): 0 | T/C (Mus musculus [4]): 107% | T/C (Mus musculus [5]): 108% | T/C (Mus musculus [6]): 146%

Cc1c2ccnc(C(=O)NCCN(C)C)c2cc2c3cc(OC(=O)CCCCC(=O)O)ccc3n(C)c12
IC50 (B16): 0.005 µM | IC50 (L1210): 0.0208 µM | LTS (Mus musculus [7]): 16 | T/C (Mus musculus [8]): >607% | LTS (Mus musculus [9]): 4 | T/C (Mus musculus [10]): >352% | T/C (Mus musculus [11]): >607%

Cc1c2c(C(=O)NCCN(C)C)nccc2c(C)c2c1c1cc(OC(=O)CCCC(=O)O)ccc1n2C
IC50 (B16): 0.0014 µM | IC50 (L1210): 0.034 µM | LTS (Mus musculus [12]): 11 | LTS (Mus musculus [13]): 11 | T/C (Mus musculus [14]): >640% | T/C (Mus musculus [15]): >640% | LTS (Mus musculus [16]): 0 | T/C (Mus musculus [17]): 202%

Cc1c2ccnc(C(=O)NCCN(C)C)c2cc2c3cc(OC(=O)CC(C)(C)CC(=O)O)ccc3n(C)c12
IC50 (B16): 0.0037 µM | IC50 (L1210): 0.0027 µM | LTS (Mus musculus [18]): 4 | T/C (Mus musculus [19]): 404% | LTS (Mus musculus [20]): 5 | T/C (Mus musculus [21]): >600% | T/C (Mus musculus [22]): >466%

Cc1c(OC(=O)CCCCC(=O)O)ccc2c1c1cc3c(C(=O)NCCN(C)C)nccc3c(C)c1n2C
IC50 (B16): 0.0064 µM | IC50 (L1210): 0.0247 µM | LTS (Mus musculus [23]): 0 | LTS (Mus musculus [24]): 0 | T/C (Mus musculus [25]): >600% | T/C (Mus musculus [26]): 300% | T/C (Mus musculus [27]): 127%

Cc1c2ccnc(C(=O)NCCN(C)C)c2cc2c3cc(OC(=O)NCCCC(=O)O)ccc3n(C)c12
IC50 (B16): 0.0457 µM | IC50 (L1210): 0.522 µM | LTS (Mus musculus [28]): 0 | LTS (Mus musculus [29]): 0 | T/C (Mus musculus [19]): 109% | T/C (Mus musculus [30]): 111% | T/C (Mus musculus [31]): 139%

Cc1c2ccnc(C(=O)NCCN(C)C)c2cc2c3cc(OCC(O)CO)ccc3n(C)c12 (stereo unspecified)
IC50 (B16): 0.955 µM | IC50 (L1210): 0.5 µM | LTS (Mus musculus [32]): 0 | T/C (Mus musculus [5]): 114% | T/C (Mus musculus [33]): 127% | LTS (Mus musculus [34]): 0 | T/C (Mus musculus [6]): 129%
